An excerpt weighted towards active compounds, which were near 3.7% of everything screened.
KCNK9 block = KCNK9 potassium channel inhibitors, primary screen, HEK293 cells, thallium flux. Potassium channel subfamily K member 9 (Homo sapiens), Q9NPC2. FluxOR thallium flux fluorescence; stronger effect = lower value. B-score at 10 µM. actives 1.2% (n = 310,000);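 active = ratio B-score over 3 SD below the library mean, with starting fluorescence within 5 SD of its mean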;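 note: negative B-score means less thallium flux so channel inhibition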
KCNQ1 block = inhibitors of human KCNQ1 channel, primary screen, cell-based, thallium flux, high-throughput | B-score at 10 µM | AID 2642, 2010 | actives 1.3% (n = 310,000) | CHO-K1 KCNQ1, FluxOR thallium flux fluorescence; stronger effect = higher value;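 active = compounds whose thallium flux B-score, printed positive for inhibition, exceeds three library SD while starting fluorescence stays within three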;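 note: channel opened by potassium depolarization with thallium stimulus after 20 min compound exposure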
Kir21 inh = inhibitors of mouse Kir2.1 inward-rectifier potassium channel; AID 1672, 2009; HEK293-Kir2.1, FluxOR thallium flux fluorescence; stronger effect = lower value; actives 0.85% (n = 310,000); Inward rectifier potassium channel 2 (Mus musculus), P35561; B-score at 10 µM;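 active = fluorescence ratio B-score at or below minus 3 SD of library scores, with starting-brightness B-score within 2 SD, cut at about -4.2 in these data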;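 note: channel flux triggered by added potassium and thallium sulfate stimulus; B-score of peak minus minimum fluorescence over baseline after thallium stimulus; more negative B-score means stronger Kir2.1 block with less thallium influx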
KCNK3 inh = human KCNK3 channel inhibitors, primary screen, CHO cells, FluxOR thallium flux, B-score | B-score at 10 µM | actives 0.84% (n = 340,000) | FluxOR fluorescence; stronger effect = lower value | AID 602410, 2012 | Potassium channel subfamily K member 3 (Homo sapiens), O14649;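 active = B-score under library mean minus 4 SD, starting fluorescence ratio at most library mean plus 5 SD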;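 note: more negative B-score means stronger inhibition of thallium flux through KCNK3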
KCNQ1 pot = potentiators or activators of KCNQ1 channel, primary screen, cell-based, thallium flux, high-throughput; CHO-K1 KCNQ1, thallium flux FluxOR fluorescence; stronger effect = higher value; Potassium voltage-gated channel subfamily KQT member 1 (Homo sapiens), P51787; actives 0.35% (n = 310,000); B-score at 10 µM;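 active = fluorescence ratio B-score, a plate-corrected score, at least three library SD, with initial intensity B-score within 5 SD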
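Assay system: CHO-K1 cells stably expressing KCNQ1; Medium: assay buffer with matched DMSO; Also added: K+/Tl+ depolarizing stimulus; Dosing: single dose; Timing: dye 90 min, compound 20 min, room temperature; Measured by: kinetic FluxOR thallium fluorescence, 10-s 1-Hz baseline, 110-s post-stimulus read; Read-out: peak-minus-minimum fluorescence over initial fluorescence, negative-control normalized, B-scored.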
hERG protect = hERG rescue from dofetilide block, primary screen, cell-based, CHO-hERG, FluxOR thallium flux, dofetilide IC70; Voltage-gated inwardly rectifying potassium channel KCNH2 (Homo sapiens), Q12809; activation (rescue from dofetilide block), less the hit threshold, % at 10 µM; dofetilide IC70 present; AID 1511, 2009; actives 0.51% (n = 310,000);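 active = activation above the mean of controls blocked by dofetilide plus 5 SD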;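 note: thallium influx through hERG after potassium depolarization seen as dye fluorescence rise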
Target sequence (Q12809 whole entry, looked up): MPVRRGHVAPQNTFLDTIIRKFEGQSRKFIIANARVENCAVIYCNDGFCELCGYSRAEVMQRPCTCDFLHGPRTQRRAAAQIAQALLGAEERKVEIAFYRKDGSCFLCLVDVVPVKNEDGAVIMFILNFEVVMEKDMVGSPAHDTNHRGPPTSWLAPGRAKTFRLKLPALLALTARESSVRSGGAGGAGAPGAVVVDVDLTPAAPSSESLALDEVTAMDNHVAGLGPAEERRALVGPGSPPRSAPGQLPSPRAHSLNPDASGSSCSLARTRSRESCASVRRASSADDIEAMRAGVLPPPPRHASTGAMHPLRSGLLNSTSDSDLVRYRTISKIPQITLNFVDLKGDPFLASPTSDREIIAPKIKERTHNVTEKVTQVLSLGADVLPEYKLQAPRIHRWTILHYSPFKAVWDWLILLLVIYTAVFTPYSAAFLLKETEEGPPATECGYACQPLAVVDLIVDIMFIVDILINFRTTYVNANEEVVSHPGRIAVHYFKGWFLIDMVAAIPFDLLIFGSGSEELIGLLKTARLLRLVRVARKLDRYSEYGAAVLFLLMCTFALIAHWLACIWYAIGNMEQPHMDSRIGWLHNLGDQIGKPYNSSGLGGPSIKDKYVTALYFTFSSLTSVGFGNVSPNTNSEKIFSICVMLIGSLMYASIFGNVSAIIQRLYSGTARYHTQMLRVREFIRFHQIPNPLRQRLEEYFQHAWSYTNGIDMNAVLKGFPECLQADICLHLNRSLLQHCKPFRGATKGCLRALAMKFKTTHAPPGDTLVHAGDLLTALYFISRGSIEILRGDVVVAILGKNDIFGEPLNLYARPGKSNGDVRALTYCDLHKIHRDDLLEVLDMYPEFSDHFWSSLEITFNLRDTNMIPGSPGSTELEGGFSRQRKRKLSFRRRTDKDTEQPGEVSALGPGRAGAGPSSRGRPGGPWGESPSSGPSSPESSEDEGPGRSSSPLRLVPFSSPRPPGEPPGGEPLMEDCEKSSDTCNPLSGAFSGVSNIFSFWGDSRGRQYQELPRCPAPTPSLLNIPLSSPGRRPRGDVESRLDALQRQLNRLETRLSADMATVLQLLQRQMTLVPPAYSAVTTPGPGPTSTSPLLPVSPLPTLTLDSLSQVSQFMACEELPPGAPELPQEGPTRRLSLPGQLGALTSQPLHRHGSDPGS
KCNK3 confirm = retest of human KCNK3 channel inhibitors, confirmation, CHO cells, FluxOR thallium flux, triplicate. shares compounds with KCNK3 inh. FluxOR fluorescence; 0% buffer, 100% carvedilol maximal block. ratio percent of control, % at 10 µM. actives 99% (n = 2,400). AID 651638, 2012;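 active = ratio percent of control, averaged over triplicates, above buffer control mean plus 5 SD, cut at about 64% in these data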;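 note: ratio is the fluorescence rise from min to max over baseline after thallium stimulus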
KCNK3 noninduced = thallium flux inhibition in non-induced cells, primary screen, counter-screen for KCNK3 inhibitor project, cell-based, non-induced KCNK3 line, FluxOR thallium, triplicate; shares compounds with KCNK3 inh; non-induced KCNK3 parental cells; stronger effect = lower value; thallium flux ratio (lower = more inhibition) at 10 µM; actives 40% (n = 2,400); AID 651747, 2012;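 active = thallium flux ratio, averaged over three wells, more than 5 SD below the buffer control mean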;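 note: host cells are CHO cells without KCNK3 induction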
Large screens that a line does not name were inactive (follow-up assays come after a bar, where shown).

C#CCN1C=CC(=O)[C@@H](O)[C@H]1c1ccccc1Br	none (no result: KCNK9 block, KCNQ1 block, Kir21 inh, KCNQ1 pot, hERG protect)
COCCN(C(=O)Nc1ccccc1OC)c1nc2ccccc2s1	KCNK3 inh -11 | KCNK3 confirm 114 | KCNK3 noninduced inactive
Cc1ccc(NC(=O)c2cccs2)cc1NC(=O)c1ccco1	KCNK3 inh -8.81 | KCNK3 confirm 105.0 | KCNK3 noninduced inactive
CN(C)S(=O)(=O)c1cccc(NC(=O)COc2ccccc2C(=O)NCc2ccccc2)c1	KCNK3 inh -12.2 (no result: KCNK9 block, KCNQ1 block, Kir21 inh, KCNQ1 pot, hERG protect) | KCNK3 confirm 119.0 | KCNK3 noninduced 0.156
O=C(COCC(=O)NCc1ccccc1)NCc1ccccc1	none
Cc1onc(-c2c(F)cccc2Cl)c1C(=O)N=C(N)N1CC(C)OC(C)C1 (stereo unspecified)	none
CC1=C(C(=O)OCc2ccccc2)C(c2ccccc2Cl)NC(=O)N1C (stereo unspecified)	none
COc1cccc(CC(=O)Nc2nc(-c3cc(OC)ccc3OC)cs2)c1	none
O=C(N/N=C/c1ccc(O)c(O)c1)NC12CC3CC(CC(C3)C1)C2	none
COc1ccc(NC(=O)c2ccc(-c3ccc(C)c4ccccc34)o2)cc1	none
CCn1c(COc2ccc(C)cc2)nc2ccccc21	KCNK3 inh -12 | KCNK3 confirm 111.7 | KCNK3 noninduced inactive
CCOc1ccc(S(=O)(=O)NCCN2CCOCC2)c2ccccc12	none
Cc1sc2nc(CSC(C)C(=O)NC3(C#N)CCCCC3)[nH]c(=O)c2c1C (stereo unspecified)	none (no result: KCNK9 block, KCNQ1 block, Kir21 inh, KCNQ1 pot, hERG protect)
Cc1c(C(=O)OC(C)C(=O)N(C)Cc2ccccc2)oc2ccccc12 (stereo unspecified)	KCNK3 inh -12 (no result: KCNK9 block, KCNQ1 block, Kir21 inh, KCNQ1 pot, hERG protect) | KCNK3 confirm 77 | KCNK3 noninduced inactive
COc1cccc(-c2nn(-c3ccc(C)cc3)cc2C(=O)N2CCc3cc(OC)c(OC)cc3C2)c1	KCNK3 inh -9.8 | KCNK3 confirm 104 | KCNK3 noninduced 0.14
CCOC(=O)c1ccccc1NC(=O)c1c(O)c2ccccc2n(CC)c1=O	KCNK3 inh -9.52 | KCNK3 confirm 111.7 | KCNK3 noninduced inactive
CCC(c1nnnn1CCc1ccccc1)N(Cc1ccco1)Cc1cc2cc(C)cc(C)c2[nH]c1=O (stereo unspecified)	none
COc1cc(NC(=O)C2CC(=O)N(Cc3ccco3)C2)cc(OC)c1 (stereo unspecified)	none
COc1ccc2ccccc2c1CN1CCN(C(=O)c2ccco2)CC1	KCNK3 inh -11 | KCNK3 confirm 90 | KCNK3 noninduced inactive
COC(=O)c1cn(NC(=O)/C=C/c2ccc(OC)c(OC)c2)c(=O)c2ccccc12	none
O=C(Cc1cccs1)NNC(=S)NCc1ccc(Cl)cc1	KCNK9 block -7.7, KCNK3 inh -11.2 | KCNK3 confirm 77.3 | KCNK3 noninduced inactive
CN(C(=O)c1ccc(COc2ccccc2Cl)o1)c1ccccc1	KCNK3 inh -9.9 | KCNK3 confirm 82 | KCNK3 noninduced inactive
COc1ccc2c(CC(=O)OCc3nc4ccsc4c(=O)[nH]3)coc2c1	none (no result: KCNK9 block, KCNQ1 block, Kir21 inh, KCNQ1 pot, hERG protect)
CCN(CC)c1nc(-c2ccccc2)nc2ccccc12	KCNK3 inh -9.51 | KCNK3 confirm 129.0 | KCNK3 noninduced inactive
Cc1ccsc1CN(C)C(=O)c1ccc(Oc2ccccc2)cc1	KCNK9 block -7.5, KCNK3 inh -9.9 | KCNK3 confirm 113 | KCNK3 noninduced inactive
O=S(=O)(NC1CCCCC1)c1ccc(Cl)nc1	none
Cc1ccc(C(=O)Nc2ccc(Br)c(C(F)(F)F)c2)cc1	KCNK3 inh -9.26 | KCNK3 confirm 119.7 | KCNK3 noninduced inactive
CSc1ccc(-c2sc(Nc3ccccc3)n[n+]2-c2ccc(F)cc2)cc1	none
CCOC(=O)c1ccc(Nc2nc(N)c3cc(OC)c(OC)cc3n2)cc1	none
Fc1ccc(-c2nc3ccccc3[nH]2)cc1	none
COc1ccc(-c2csc(/C(C#N)=C\c3ccc(O)c([N+](=O)[O-])c3)n2)cc1OC	KCNK3 inh -10.5 | KCNK3 confirm 116.3 | KCNK3 noninduced 0.138
Cc1[nH]c2ccccc2c1CCN(Cc1cccnc1)C(=S)Nc1ccc(F)cc1	KCNK3 inh -10.1 | KCNK3 confirm 91.7 | KCNK3 noninduced 0.146
CCn1c(=O)c(C(=O)Nc2ccc(C)cc2C)c(O)c2ccccc21	none
c1ccc(-c2nc(-n3nc4ccccc4n3)nc3ccccc23)cc1	KCNK9 block -7.92, KCNK3 inh -14.4 | KCNK3 confirm 87.7 | KCNK3 noninduced 0.153
COc1ccccc1NC(=O)Nc1nnc(CC(=O)Nc2cccc(C)c2)s1	none
CCSc1nnc(-c2cccc(S(=O)(=O)N(CC)CC)c2)n1Cc1ccccc1	KCNK3 inh -9.8 | KCNK3 confirm 93 | KCNK3 noninduced inactive
Cc1ccc(C)c(N2CCN(S(=O)(=O)c3cccc4cccnc34)CC2)c1	KCNK3 inh -9.9 | KCNK3 confirm 116 | KCNK3 noninduced 0.15
CCOC(=O)c1c(O)c2cccc3c2n(c1=O)CC3	KCNK3 inh -9.12 | KCNK3 confirm 100.3 | KCNK3 noninduced inactive
CC(C)N1C(=S)SC(C)(C)C1n1oc(=O)n(-c2cccc(Cl)c2)c1=O (stereo unspecified)	none
CCSCCOC(=O)C1=C(C)N(C)C(=O)NC1c1ccc2c(c1)OCO2 (stereo unspecified)	none
CCOc1cc(/C=C2\C(=O)N(Cc3ccco3)C(C)=C2C(=O)OC)ccc1O	KCNK3 inh -9.47 | KCNK3 confirm 71.3 | KCNK3 noninduced inactive
CCOc1ccccc1NC1=C(Cl)C(=O)N(Cc2ccccc2)C1=O	KCNK3 inh -8.8 | KCNK3 confirm 117 | KCNK3 noninduced 0.15
COc1ccc(OC)c(NC(=O)Cc2coc3ccc(C)cc23)c1	none
N#Cc1c(Nc2ccccc2)sc(C(=O)c2ccc(F)cc2)c1N	none
COc1cccc(-c2cc(C(=O)N3CCCc4ccccc43)no2)c1	KCNK3 inh -12 | KCNK3 confirm 115 | KCNK3 noninduced inactive
